Reference: ChEMBL document CHEMBL1142004, “Dipeptidyl aspartyl fluoromethylketones as potent caspase inhibitors: peptidomimetic replacement of the P2 alpha-amino acid by a alpha-hydroxy acid” (Bioorg Med Chem Lett, 2005)

What was measured:
HeLa = assay: Concentration tested for 50% of TNF- alpha induce HeLa cell protection was determined; type: functional, cell-based; details: Homo sapiens
In short: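 HeLa cells were treated with TNF-α to induce apoptosis, with inhibitor present. Viability was quantified by calcein AM uptake. The value is the inhibitor concentration giving 50% cell protection.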

Mus musculus [1] = assay: Survival of mice with 0 mg/kg of compound treatment after induction of apoptosis by anti-Fas antibody at 24 hr (n=6); type: functional
In short: (§1)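 Mice received an IV injection of anti-Fas monoclonal antibody; untreated controls received 8 µg. Five minutes later they received an IV dose of inhibitor in an aqueous vehicle containing 50 mM Tris–HCl, or vehicle alone. Six mice per group. Survivors were counted at 1, 3, 6 and 24 h and at 3 days, when the experiment ended, and reported as a percentage of each group.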

Mus musculus [2] = assay: Survival of mice with 1 mg/kg of compound treatment after induction of apoptosis by anti-Fas antibody at 6 hr (n=6); type: functional; in short: as §1
Mus musculus [3] = assay: Survival of mice with 1 mg/kg of compound treatment after induction of apoptosis by anti-Fas antibody at 24 hr (n=6); type: functional; in short: as §1
Caspase-8 = Caspase-8 (Homo sapiens, UniProt Q14790); assay: Inhibitory concentration against Caspase-8
Caspase-7 = target: T1, Caspase-7 (Homo sapiens, UniProt P55210); assay: Inhibitory concentration against Caspase-7
T1 sequence (P55210 whole entry): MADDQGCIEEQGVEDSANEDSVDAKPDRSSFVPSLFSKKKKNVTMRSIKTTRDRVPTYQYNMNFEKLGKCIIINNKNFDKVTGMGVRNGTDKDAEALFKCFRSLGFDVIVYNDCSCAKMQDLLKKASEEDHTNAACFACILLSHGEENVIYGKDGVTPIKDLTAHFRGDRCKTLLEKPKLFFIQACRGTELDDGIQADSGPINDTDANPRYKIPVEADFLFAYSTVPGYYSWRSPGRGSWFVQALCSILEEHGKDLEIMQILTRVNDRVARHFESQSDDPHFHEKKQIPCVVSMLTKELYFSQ

Mus musculus [4] = assay: Survival of mice with 10 mg/kg of compound treatment after induction of apoptosis by anti-Fas antibody at 3 hr (n=6); type: functional; in short: as §1
Mus musculus [5] = assay: Survival of mice with 1 mg/kg of compound treatment after induction of apoptosis by anti-Fas antibody at 3 days(n=6); type: functional; details: 72 h; in short: as §1
Mus musculus [6] = assay: Survival of mice with 0 mg/kg of compound treatment after induction of apoptosis by anti-Fas antibody at 6 hr (n=6); type: functional; in short: as §1
Mus musculus [7] = assay: Survival of mice with 0 mg/kg of compound treatment after induction of apoptosis by anti-Fas antibody at 1 hr (n=6); type: functional; in short: as §1
[8] = Inhibitory concentration against Coagulation factor X
In short: (§2)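 Isolated-enzyme inhibition assays (calpain-1, cathepsin B, factor Xa) tested inhibitor at concentrations up to 100,000 nM. The read-out was IC50.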

Mus musculus [9] = assay: Survival of mice with 0.25 mg/kg of compound treatment after induction of apoptosis by anti-Fas antibody at 6 hr (n=6); type: functional; in short: as §1
Mus musculus [10] = assay: Survival of mice with 0.25 mg/kg of compound treatment after induction of apoptosis by anti-Fas antibody at 3 days(n=6); type: functional; details: 72 h; in short: as §1
Mus musculus [11] = assay: Survival of mice with 0.25 mg/kg of compound treatment after induction of apoptosis by anti-Fas antibody at 24 hr (n=6); type: functional; in short: as §1
Mus musculus [12] = assay: Survival of mice with 10 mg/kg of compound treatment after induction of apoptosis by anti-Fas antibody at 3 days(n=6); type: functional; details: 72 h; in short: as §1
Mus musculus [13] = assay: Survival of mice with 0 mg/kg of compound treatment after induction of apoptosis by anti-Fas antibody at 3 days(n=6); type: functional; in short: as §1
Mus musculus [14] = assay: Survival of mice with 0 mg/kg of compound treatment after induction of apoptosis by anti-Fas antibody at 3 hr (n=6); type: functional; in short: as §1
[15] = Inhibitory concentration against Cathepsin B; in short: as §2
Caspase-9 = target: T2, Caspase-9 (Homo sapiens, UniProt P55211); assay: Inhibitory concentration against Caspase-9
T2 sequence (P55211 whole entry): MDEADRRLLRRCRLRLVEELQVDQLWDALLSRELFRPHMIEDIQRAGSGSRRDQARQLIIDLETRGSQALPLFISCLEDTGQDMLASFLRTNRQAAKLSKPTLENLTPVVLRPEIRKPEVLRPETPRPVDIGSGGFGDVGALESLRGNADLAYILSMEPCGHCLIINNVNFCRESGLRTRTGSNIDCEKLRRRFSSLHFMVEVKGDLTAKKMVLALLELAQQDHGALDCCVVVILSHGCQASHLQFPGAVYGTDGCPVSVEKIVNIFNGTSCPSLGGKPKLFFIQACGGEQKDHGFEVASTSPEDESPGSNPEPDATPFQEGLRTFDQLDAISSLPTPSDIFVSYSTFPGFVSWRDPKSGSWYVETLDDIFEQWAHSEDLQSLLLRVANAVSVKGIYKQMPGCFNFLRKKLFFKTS

[16] = Inhibitory concentration against Caspase-1
Mus musculus [17] = assay: Survival of mice with 10 mg/kg of compound treatment after induction of apoptosis by anti-Fas antibody at 24 hr (n=6); type: functional; in short: as §1
Mus musculus [18] = assay: Survival of mice with 10 mg/kg of compound treatment after induction of apoptosis by anti-Fas antibody at 6 hr (n=6); type: functional; in short: as §1
Caspase-6 = target: T3, Caspase-6 (Homo sapiens, UniProt P55212); assay: Inhibitory concentration against Caspase-6
T3 sequence (P55212 whole entry): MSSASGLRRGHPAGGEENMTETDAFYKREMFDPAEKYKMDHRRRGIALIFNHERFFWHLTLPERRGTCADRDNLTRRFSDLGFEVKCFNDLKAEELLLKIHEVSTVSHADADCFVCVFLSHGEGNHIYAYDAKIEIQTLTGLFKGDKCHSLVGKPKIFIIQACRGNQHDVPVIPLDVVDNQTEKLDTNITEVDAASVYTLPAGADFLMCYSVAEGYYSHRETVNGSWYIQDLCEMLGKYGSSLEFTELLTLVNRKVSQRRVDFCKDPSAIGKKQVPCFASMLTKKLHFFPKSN

Mus musculus [19] = assay: Survival of mice with 0.25 mg/kg of compound treatment after induction of apoptosis by anti-Fas antibody at 1 hr (n=6); type: functional; in short: as §1
Mus musculus [20] = assay: Survival of mice with 0.25 mg/kg of compound treatment after induction of apoptosis by anti-Fas antibody at 3 hr (n=6); type: functional; in short: as §1
Caspase-3 = target: T4, Caspase-3 (Homo sapiens, UniProt P42574); assay: Inhibitory concentration against human caspase-3
T4 sequence (P42574 whole entry): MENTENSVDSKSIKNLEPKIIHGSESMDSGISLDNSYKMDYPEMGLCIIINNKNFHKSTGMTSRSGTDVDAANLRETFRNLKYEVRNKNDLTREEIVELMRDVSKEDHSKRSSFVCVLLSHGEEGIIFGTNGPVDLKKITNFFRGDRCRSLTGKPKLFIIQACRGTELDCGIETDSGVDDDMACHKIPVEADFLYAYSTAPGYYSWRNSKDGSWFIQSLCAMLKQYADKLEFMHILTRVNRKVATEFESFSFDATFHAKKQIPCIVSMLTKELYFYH

[21] = target: T5, Calpain-1 catalytic subunit (Homo sapiens, UniProt P07384); assay: Inhibitory concentration against Calpain 1; in short: as §2
T5 sequence (P07384 whole entry): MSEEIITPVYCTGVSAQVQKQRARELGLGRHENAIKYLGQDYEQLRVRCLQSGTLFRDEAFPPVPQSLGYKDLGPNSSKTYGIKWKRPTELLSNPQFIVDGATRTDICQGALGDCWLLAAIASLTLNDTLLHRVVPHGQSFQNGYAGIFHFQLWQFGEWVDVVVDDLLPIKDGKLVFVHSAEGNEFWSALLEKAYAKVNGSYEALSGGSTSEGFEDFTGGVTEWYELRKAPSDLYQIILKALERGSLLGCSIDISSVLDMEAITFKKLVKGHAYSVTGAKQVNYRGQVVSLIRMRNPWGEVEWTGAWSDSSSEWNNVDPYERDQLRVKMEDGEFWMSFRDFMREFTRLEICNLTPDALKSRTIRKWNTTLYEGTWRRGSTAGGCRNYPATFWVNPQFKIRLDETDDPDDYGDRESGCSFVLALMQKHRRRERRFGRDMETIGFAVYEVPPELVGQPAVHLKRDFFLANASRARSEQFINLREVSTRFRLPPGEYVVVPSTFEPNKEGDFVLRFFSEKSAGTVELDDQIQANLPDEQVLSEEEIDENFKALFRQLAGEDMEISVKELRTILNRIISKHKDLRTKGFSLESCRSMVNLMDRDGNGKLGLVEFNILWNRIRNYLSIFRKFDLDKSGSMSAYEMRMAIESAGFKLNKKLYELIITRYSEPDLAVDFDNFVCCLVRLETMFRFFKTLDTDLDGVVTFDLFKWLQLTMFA

Mus musculus [22] = assay: Survival of mice with 10 mg/kg of compound treatment after induction of apoptosis by anti-Fas antibody at 1 hr (n=6); type: functional; in short: as §1
Mus musculus [23] = assay: Survival of mice with 1 mg/kg of compound treatment after induction of apoptosis by anti-Fas antibody at 3 hr (n=6); type: functional; in short: as §1

Chain of Caspase-8 (Q14790 217-374 limits assumed): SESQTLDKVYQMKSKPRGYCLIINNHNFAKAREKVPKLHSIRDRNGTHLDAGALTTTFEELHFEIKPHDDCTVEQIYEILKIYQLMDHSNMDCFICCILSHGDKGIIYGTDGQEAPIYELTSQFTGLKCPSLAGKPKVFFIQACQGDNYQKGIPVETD
Chain of Caspase-8 (Q14790 385-479 limits assumed): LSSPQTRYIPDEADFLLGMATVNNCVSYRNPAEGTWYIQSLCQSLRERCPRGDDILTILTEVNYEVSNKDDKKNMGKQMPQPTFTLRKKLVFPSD

CC(C)[C@H](OC(=O)Nc1ccccc1)C(=O)NC(CC(=O)O)C(=O)COC(=O)c1c(Cl)cccc1Cl (some centres undefined)
Concentration (HeLa): 1000 nM

CC(C)[C@H](OC(=O)Nc1ccccc1)C(=O)NC(CC(=O)O)C(=O)CF (some centres undefined)
Survival (Mus musculus [1]): 0%
survival at 1 mg/kg (Mus musculus [2]): 100%
survival at 1 mg/kg (Mus musculus [3]): 50%
IC50 (Caspase-8): 17 nM
IC50 (Caspase-7): 11 nM
survival at 10 mg/kg (Mus musculus [4]): 100%
survival at 1 mg/kg (Mus musculus [5]): 0%
Survival (Mus musculus [6]): 0%
Survival (Mus musculus [7]): 0%
IC50 [8]: > 100000 nM
survival at 0.25 mg/kg (Mus musculus [9]): 0%
survival at 0.25 mg/kg (Mus musculus [10]): 0%
survival at 0.25 mg/kg (Mus musculus [11]): 0%
survival at 10 mg/kg (Mus musculus [12]): 83%
Survival (Mus musculus [13]): 0%
Survival (Mus musculus [14]): 0%
IC50 [15]: > 100000 nM
IC50 (Caspase-9): 30 nM
IC50 [16]: 12 nM
Concentration (HeLa): 200 nM
survival at 10 mg/kg (Mus musculus [17]): 83%
survival at 10 mg/kg (Mus musculus [18]): 100%
IC50 (Caspase-6): 50 nM
survival at 0.25 mg/kg (Mus musculus [19]): 100%
survival at 0.25 mg/kg (Mus musculus [20]): 100%
IC50 (Caspase-3): 17 nM
IC50 [21]: > 100000 nM
survival at 10 mg/kg (Mus musculus [22]): 100%
survival at 1 mg/kg (Mus musculus [23]): 100%

CC(C)[C@H](OC(=O)Nc1ccc(Cl)cc1Cl)C(=O)NC(CC(=O)O)C(=O)CF (some centres undefined)
Concentration (HeLa): 100 nM

CC(C)[C@H](NC(=O)Oc1ccccc1)C(=O)NC(CC(=O)O)C(=O)CF (some centres undefined)
Concentration (HeLa): 250 nM

C[C@H](OC(=O)Nc1ccccc1)C(=O)NC(CC(=O)O)C(=O)CF (some centres undefined)
Concentration (HeLa): 1400 nM

CC(C)[C@H](OC(=O)Nc1ccccc1)C(=O)NC(CC(=O)O)C(=O)COc1cc(C(F)(F)F)nn1-c1ccccc1 (some centres undefined)
Concentration (HeLa): 1100 nM
